This passage reports MIC and Ratio results from ChEMBL document CHEMBL4477187, “Macrolides from a Marine-Derived Fungus, Penicillium meleagrinum var. viridiflavum, Showing Synergistic Effects with Fluconazole against Azole-Resistant Candida albicans” (2016).

Common to all, as to format: functional
Assay [1] relates to Candida albicans. The assay is described as follows: Antifungal activity against fluconazole/itraconazole/voriconazole-resistant Candida albicans clinical isolate J2-36 incubated for 48 hrs in presence of fluconazole by checkerboard microdilution assay. The note with it: isolate J2-36, 48 h. The method in brief: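 Test compound combined with fluconazole against the clinical isolate, 48 h at 37 °C. Combination MIC taken as lowest concentration giving ≥90% growth reduction versus drug-free control.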
For orientation: Dilution methods test growth across graded concentrations, often in twofold steps.

The subject of assay [2] is Candida albicans. The assay is described as follows: Antifungal activity against fluconazole/itraconazole/voriconazole-resistant Candida albicans clinical isolate J2-36 assessed as fractional inhibitory concentration in presence of fluconazole incubated for 48 hrs by checkerboard microdilution assay. The method in brief:
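FICA per test compound = MIC in combination with fluconazole / MIC alone. Clinical isolate incubated 48 h at 37 °C. Each MIC = lowest concentration giving ≥90% growth reduction versus drug-free control.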

Assay [3] deals with Candida albicans. Nature of the assay: Antifungal activity against fluconazole/itraconazole/voriconazole-resistant Candida albicans clinical isolate J2-36 incubated for 48 hrs by microdilution assay. The following applies: isolate J2-36, 48 h. The method in brief: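 Clinical isolate grown 48 h at 37 °C with test compound alone, tested up to […] μg/mL. MIC read as lowest concentration giving ≥90% growth reduction versus drug-free control.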

≈ marks a conversion by molar mass, not a printed value. Bounds are passed on as bounds.

What is called MIC is the lowest concentration found to suppress growth. For the molecule `CCCCC[C@@H]1CC[C@H](C)CCCCC(=O)N(C)[C@@H](Cc2ccc(OCCO)cc2)C(=O)O1`, the figures for the MIC with Candida albicans [1] and against Candida albicans [3] were 0.0016 µg/mL and 2 µg/mL (≈ 4.33 µM), respectively. Moreover, the Ratio with Candida albicans [2] came out at 0.00078.

With `CCC[C@H](O)C[C@@H]1CC[C@H](C)CCCCC(=O)N(C)[C@@H](Cc2ccc(OCC(O)C(C)(C)O)cc2)C(=O)O1` (some centres not stated), the MIC in the assay on Candida albicans [1] is 0.5 µg/mL; against Candida albicans [3], above 32 µg/mL. In addition, in the assay on Candida albicans [2], the Ratio is on record as below 0.016.

As to `CCCCCCC[C@@H]1CC[C@H](C)CCCCC(=O)N(C)[C@@H](Cc2ccc(OCCO)cc2)C(=O)O1`, the MIC with Candida albicans [1] is 0.5 µg/mL; with Candida albicans [3], above 32 µg/mL. In addition, the Ratio with Candida albicans [2] is given as below 0.016.

Turning to `CCC[C@@H]1CC[C@H](C)CCCCC(=O)N(C)[C@@H](Cc2ccc(OCCO)cc2)C(=O)O1`, the figures for the MIC in the assay with Candida albicans [1] and against Candida albicans [3] were 0.125 µg/mL and 16 µg/mL (≈ 36.9 µM), respectively. The Ratio in the assay on Candida albicans [2] was determined as 0.0078.

Take `C[C@@H]1CCCCC(=O)N(C)[C@@H](Cc2ccc(OCCO)cc2)C(=O)O[C@H](C[C@H](C)O)CC1`: the MIC in the assay with Candida albicans [1] came to 0.031 µg/mL; in the assay with Candida albicans [3] it was 8 µg/mL (≈ 17.8 µM). Moreover, the Ratio with Candida albicans [2] came to 0.0039.

Regarding `CCC[C@H](O)C[C@@H]1CC[C@H](C)CCCCC(=O)N(C)[C@@H](Cc2ccc(OCCO)cc2)C(=O)O1`, the figures for the MIC in the assay on Candida albicans [1] and in the assay with Candida albicans [3] were 0.0078 µg/mL and 1 µg/mL (≈ 2.09 µM), respectively. In the assay on Candida albicans [2], the Ratio is 0.0078.

Turning to `CCCCC[C@@H]1CC[C@H](C)CCCCC(=O)N(C)[C@@H](Cc2ccc(OCC=C(C)C)cc2)C(=O)O1`, the MIC is 1 µg/mL with Candida albicans [1] and above 32 µg/mL in the assay on Candida albicans [3]. In addition, the Ratio with Candida albicans [2] is below 0.031.

`OC(Cn1cncn1)(Cn1cncn1)c1ccc(F)cc1F` [FLUCONAZOLE]: in the assay on Candida albicans [3], the MIC was above 64 µg/mL.
